This note sets out measurements from ChEMBL document CHEMBL2406953, “Bioactive constituents of Indigofera spicata” (J Nat Prod, 2013).

Series [1] in a line: Cytotoxicity against mouse Hepa-1c1c7 cells. It counts as functional, cell-based.
The nature of series [2]: Chemopreventive index, ratio of IC50 for mouse Hepa1c1c7 cells to CD for quinone reductase in mouse Hepa1c1c7 cells.
The species entered for series [3] is Mus musculus. As to the kind of experiment: Induction of quinone reductase in mouse Hepa1c1c7 cells. It counts as cell-based. An outline of the steps:
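Phase II enzyme induction was measured in murine Hepa 1c1c7 hepatoma cells by a standard quinone reductase procedure. L-sulforaphane served as the positive control. Values are CD, the concentration that doubles quinone reductase activity, given as mean ± SD of three independent experiments.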

The test system of series [4] is HT-29. As to the kind of experiment: Cytotoxicity against human HT-29 cells after 72 hrs by SRB assay. The conditions noted are these: HT-29, 72 h. It counts as functional, cell-based. An outline of the steps: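 HT-29 colon cancer cells, sulforhodamine B assay, 72 h; paclitaxel positive control; IC50 defined as concentration inhibiting 50% cell growth, mean ± SD from a triplicate.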

Series [5] in a line: Selectivity ratio of IC50 for human CCD-112CoN cells to IC50 for human HT29 cells. The conditions noted are these: CCD-112CoN cells versus HT29 cells, read-out: Ratio IC50. It counts as ADME, cell-based, HT-29. An outline of the steps:
(§1)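 Normal colon CCD-112CoN cells tested by SRB assay alongside HT-29; IC50 (50% growth inhibition) as mean ± SD of triplicate; paclitaxel positive control; fold selectivity = IC50 in CCD-112CoN divided by IC50 in HT-29.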

Series [6] is described as follows: Cytotoxicity against human CCD-112CoN cells by SRB assay. Type of series: cell-based. Put shortly: as §1
In series [7] the test system is 697. As to the kind of experiment: Cytotoxicity against human 697 cells after 72 hrs by MTS assay. It counts as functional, cell-based. The conditions noted are these: Homo sapiens, 697, 72 h. Put shortly:
(§2)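 697 (DSMZ) and Raji (ATCC) cells at 200,000 cells/mL; compounds from 2 mM DMSO stock, diluted in 10% DMSO, eight three-fold dilutions giving final 10 to 0.005 µM plus 0; final DMSO 0.5%; vincristine sulfate 25 nM positive control. Quadruplicate wells, 48 and 72 h, 37°C, 5% CO2; MTS read-out; IC50 = 50% growth inhibition, mean ± SD of three independent experiments.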

Series [8] concerns 697. In words: Cytotoxicity against human 697 cells after 48 hrs by MTS assay. It counts as functional, cell-based. Conditions: Homo sapiens, 697, 48 h. Put shortly:
as §2

Series [9] relates to HT-29. In words: Antitumor activity against human HT-29 cells in hollow fiber implanted in immunodeficient NCr nu/nu mouse assessed as reduction in cell growth at 0.5 to 2 mg/kg, ip qd.
The test system of series [10] is Raji. In words: Cytotoxicity against human Raji cells after 72 hrs by MTS assay. It counts as functional, cell-based. An outline of the steps: as §2
The test system of series [11] is Raji. In words: Cytotoxicity against human Raji cells after 48 hrs by MTS assay. It counts as functional, cell-based. Put shortly: as §2
Series [12] has as its system Mus musculus. As to the kind of experiment: Toxicity in immunodeficient NCr nu/nu mouse at 0.5 to 2 mg/kg, ip qd. Type of series: organism-based. Also on record: dose 0.5-2 mg/kg, route intraperitoneal. Conditions: in vivo.
The test system of another series is MDA-MB-435. In words: Antitumor activity against human MDA-MB-435 cells in hollow fiber implanted in immunodeficient NCr nu/nu mouse assessed as reduction in cell growth at 2 mg/kg, ip qd. Type of series: functional. Also on record: scale not given: the % may be the effect or the level left. The conditions noted are these: route intraperitoneal.
For series [13], the system named is Mus musculus. In words: Toxicity in immunodeficient NCr nu/nu mouse at 5 to 30 mg/kg, ip qd. It counts as organism-based. The arrangement: dose 5-30 mg/kg, route intraperitoneal. The conditions noted are these: in vivo. Put shortly:
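Female NCr nu/nu mice with ip and sc hollow fibers (HT-29, MCF-7, MDA-MB-435 cells) given compound in 30% cyclodextrin ip once daily at 5, 10, 15, 30 mg/kg; bortezomib 1 mg/kg ip daily in 30% cyclodextrin as positive control; lethality monitored after each injection.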

Series [14] deals with 697. As to the kind of experiment: Induction of cell death in human 697 cells at 10 uM after 48 to 72 hrs using propidium iodide staining by flow cytometry. It counts as functional. An outline of the steps:
(§3)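 697 cells at 200,000 cells/mL treated at final 10, 1.11, 0.123, 0.014, 0 µM (from 2 mM stock, 10% DMSO dilutions, final DMSO 0.5%) for 48 and 72 h; vincristine 25 and 5 nM positive control. Same dilutions run in parallel by MTS and by propidium iodide: cells pelleted, resuspended in PI/PBS, 15 min dark at room temperature, flow cytometry; three independent experiments.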

Series [15] concerns 697. In words: Cytostatic activity against human 697 cells assessed as reduction in cell viability at 0.014 to 10 uM after 48 to 72 hrs by MTS assay. It counts as functional, cell-based. Put shortly: as §3

Activity calls are given as the source filed them.

In [1], `COc1ccc2c(c1/C=C/C(C)(C)O)O[C@H](c1ccccc1)CC2=O` registered a concentration for half-maximal inhibition (IC50) of 47.4 µM. Further, in series [2], the Ratio is reported as 11.3. Further, the CD in the series filed under Mus musculus [3] turned out to be 4.2 µM.

In [1], `COc1ccc2c(c1/C=C/C(C)(C)OC)O[C@H](c1ccccc1)CC2=O` returned a half-inhibitory concentration (IC50) of 49 µM. The Ratio in series [2] is 5.9. For the same compound, the CD in the series listed under Mus musculus [3] was 8.3 µM.

`COc1cc2c(c3c1C(=O)C[C@@H](c1ccccc1)O3)[C@H]1[C@@H](O2)OC(C)(C)[C@@H]1OC(C)=O` (stereo in doubt; 2) [listing 1 of 2 here] returned an IC50 in series [1] of 63.9 µM. The Ratio in [2] came to 376.7.

In the series listed under Mus musculus [3], `COc1cc2c(c3c1C(=O)C[C@@H](c1ccccc1)O3)[C@H]1[C@@H](O2)OC(C)(C)[C@@H]1OC(C)=O` (stereo in doubt; 2) [listing 2 of 2 here] showed a CD of 0.2 µM.

With `COc1cc2c(c3c1C(=O)C[C@@H](c1ccccc1)O3)[C@H]1[C@@H](O2)OC(C)(C)[C@@H]1OC(C)=O` (stereo in doubt; 5), the CD in the series listed under Mus musculus [3] was greater than 10 µM.

`COc1ccc2c(c1C1=COC(C)(C)C1=O)O[C@H](c1ccccc1)CC2=O` [(2S)-2,3-DIHYDROTEPHROGLABRIN] showed an IC50 in series [1] of 23.1 µM. Besides, the Ratio in series [2] is given as 3.6. The same compound showed a CD in the series listed under Mus musculus [3] of 6.4 µM.

In series [1], `CC1(C)O[C@@H]2Oc3ccc(C(=O)/C=C/c4ccccc4)c(O)c3[C@@H]2[C@H]1O` [(+)-TEPHROSONE] returned an IC50 of 37.6 µM. Also, in [2], the Ratio was 9.9. For the same compound, in the series filed under Mus musculus [3], the CD was 3.8 µM.

As to `C[S@+]([O-])CCCCN=C=S` [L-SULFORAPHANE], half-maximal inhibition in series [1] (IC50) required 12.1 µM. Besides, in series [2], the Ratio is recorded as 23.9. This compound also showed a CD in the series filed under Mus musculus [3] of 0.5 µM.

Regarding `CC(=O)O[C@H]1C(=O)[C@@]2(C)[C@H]([C@H](OC(=O)c3ccccc3)[C@]3(O)C[C@H](OC(=O)[C@H](O)[C@@H](NC(=O)c4ccccc4)c4ccccc4)C(C)=C1C3(C)C)[C@]1(OC(C)=O)CO[C@@H]1C[C@@H]2O` [PACLITAXEL], the half-maximal inhibitory concentration (IC50) came to 0.6 nM in the series with HT-29 [4] and 23 µM in series [6]. In addition, the selectivity ratio in [5] is 38300.

As for `C=C(C)[C@H]1Cc2c(ccc3c2O[C@@H]2COc4cc(OC)c(OC)cc4[C@]2(O)C3=O)O1` [ROTENOLONE], the IC50 was 500 nM in the series with 697 [7]; 0.2 µM in series [1]; 100 nM in the series with HT-29 [4]; 700 nM with 697 [8]; 2400 nM with Raji [10]; 102 µM in series [6]. Half-maximal inhibition in the series on Raji [11] (IC50) required 5.6 µM. For the same compound, the selectivity ratio in [5] came out at 1020. Moreover, in the series with HT-29 [9], the outcome was inactive. Moreover, in series [2], the Ratio is recorded as 0.6. In the series filed under Mus musculus [3], this compound came in with a CD of 0.4 µM. The results for the Activity result in the series on Mus musculus [12], with MDA-MB-435 and with Mus musculus [13] were “Non-toxic”, 20% and “Toxic”, respectively.

Take `C=C(C)[C@H]1Cc2c(ccc3c2O[C@@H]2COc4cc(OC)c(OC)cc4[C@@H]2C3=O)O1` [ROTENONE]: the IC50 with 697 [7] is 300 nM; in series [1] it was 0.7 µM; in the series on 697 [8], 300 nM; in the series with Raji [10], 1100 nM; in series [6], greater than 127 µM; in the series on Raji [11] it was 4.2 µM. In series [5], the selectivity ratio is greater than 423. Further, the Ratio in series [2] stood at 0.9. Moreover, the CD in the series filed under Mus musculus [3] was found to be 0.8 µM.

`COc1cc2c(c(O)c1C(=O)/C=C/c1ccccc1)[C@H]1[C@@H](O2)OC(C)(C)[C@@H]1OC(C)=O` [TEPHROPURPURIN] yielded an IC50 in series [1] of 18.1 µM. The Ratio in series [2] is 23.9. Besides, the CD in the series filed under Mus musculus [3] was found to be 0.8 µM.

Take `COc1cc2c(cc1OC)[C@]1(O)C(=O)c3ccc4c(c3O[C@@H]1CO2)C=CC(C)(C)O4` [TEPHROSIN]: the half-maximal inhibitory concentration (IC50) in the series with 697 [7] is 9000 nM; in series [1], 13.9 µM; in the series on HT-29 [4], greater than 10000 nM; in the series on 697 [8], 5400 nM; in the series with Raji [10], greater than 10000 nM; in the series on Raji [11], greater than 10 µM. Moreover, in the series on 697 [14], the Activity is reported as 24%. In series [2], the Ratio is listed as 35.3. For the same compound, the result with 697 [15] was Active. Further, the CD in the series filed under Mus musculus [3] stood at 0.4 µM.
